# Screening data deposited in PubChem by several laboratories.
# This is a sample that favours compounds with a hit; in the whole collection about 1.5% have one here.
# FID counter = compounds displacing fluorescent DNA intercalator, primary screen, artefact control for HCV NS3 helicase inhibitor project, biochemical, FID fluorescence. DNA fluorescent intercalator displacement. inhibition, % at 7.9 µM. 290,000 compounds, 0.17% hits. AID 1845, 2009; in the data active = inhibition above about 37%;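 note: higher means more ethidium bromide displaced from hairpin DNA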
# MEX-5 binding = MEX-5 zinc finger RNA-binding disruptors – biochemical, C. elegans, fluorescence polarization, MLPCN library, primary screen; activity score (negative = inhibition of binding), % at 10 µM; MEX-5/FITC-TCR2 RNA binding; stronger effect = lower value; 300,000 compounds, 0.38% hits; AID 1832, 2009; Zinc finger protein mex-5 (Caenorhabditis elegans), Q9XUB2;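 active = inhibition past about -25% in most replicates, and total fluorescence under double the plate's negative control median, limit read from the data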
# Target sequence (Q9XUB2 whole entry, looked up): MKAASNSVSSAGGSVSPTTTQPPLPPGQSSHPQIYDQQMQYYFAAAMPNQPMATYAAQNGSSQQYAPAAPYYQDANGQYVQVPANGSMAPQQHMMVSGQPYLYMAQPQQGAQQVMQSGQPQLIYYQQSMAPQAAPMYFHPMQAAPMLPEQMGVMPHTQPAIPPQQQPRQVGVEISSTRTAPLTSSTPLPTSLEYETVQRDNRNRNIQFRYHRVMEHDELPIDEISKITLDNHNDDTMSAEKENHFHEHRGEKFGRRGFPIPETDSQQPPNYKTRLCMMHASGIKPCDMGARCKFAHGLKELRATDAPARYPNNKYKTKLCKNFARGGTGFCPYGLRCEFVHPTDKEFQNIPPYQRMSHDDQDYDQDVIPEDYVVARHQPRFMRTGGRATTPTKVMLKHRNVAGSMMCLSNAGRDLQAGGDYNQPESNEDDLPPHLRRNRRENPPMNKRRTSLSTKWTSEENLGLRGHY
# HCV core dimer = inhibitors of HCV core protein dimerization, primary screen, biochemical, TR-FRET, high-throughput. AID 1899, 2009. 300,000 compounds, 0.33% hits. inhibition, % at 5 µM. TR-FRET GST/Flag-core106 dimerization, 1536-well;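 active = inhibition above the mean of all tested compounds plus 3 SD, set per screening campaign, cut at about 45% in these data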
#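 Assay system – GST-tagged and Flag-tagged HCV core protein residues 1-106 · Quantity – core106 proteins, GST 13.5 nM and Flag 17 nM · Benchmarks – unlabelled core106 and no-GST-core106 wells · Read-out basis – percent inhibition of core106 dimerization signal · Detection – time-resolved FRET, ex 340 nm, em 617 and 671 nm · Schedule – 4 h at 22.5 °C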
# NRP1-CendR mod = modulators of CendR peptide binding to NRP-1, primary screen, biochemical, fluorescence polarization, uHTS; AID 602438, 2012; inhibition, % at 25 µM; 360,000 compounds, 0.85% hits; FAM-RPARPAR peptide binding to NRP-1;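 active = inhibition or corrected inhibition above about 18%, plus a signal ratio from 0.5 to 1.5, limit read from the data, passing the limit was not always enough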
# A number is an active result; n = inactive; x = no result shown.
SMILES,FID counter,MEX-5 binding,HCV core dimer,NRP1-CendR mod
CCc1nc2c(OCC(=O)C(C)(C)C)cccn2c1N(C)C(=O)c1ccc(C)cc1,x,x,x,n
O=C(CN1C(=O)/C(=C/c2ccco2)SC1=S)Nc1ccc(C(=O)O)c(O)c1,n,-27.6,n,n
COc1cc2ccc(CC(N)=O)cc2cc1OC,x,x,x,37
CC(=O)Nc1cc(-c2cccc(C(=O)NCCO)c2)cn2c(-c3ccc(F)c(Cl)c3)cnc12,x,x,x,n
CCNC(=O)N(C)c1c(CC)nc2ccc(C(=O)N3CCN(S(=O)(=O)CC)CC3)cn12,x,x,x,n
COc1ccc(/C=N/N=C2/CC(C)(C)Cc3n[nH]c(=O)cc32)cc1,n,-81,n,50
COCCCNC(=O)C[C@@H]1C[C@@]2(C(=O)OC)CCCCC=C2N(CCc2ccc(OC)c(OC)c2)C1=O,x,x,x,n
NS(=O)(=O)c1cccnc1Nc1ccc(Cl)c(Cl)c1,n,n,n,n
COc1ccc(/C=C/C(=O)c2c(C)cc(C)[nH]c2=O)c2ccccc12,n,-28,n,n
COCCN(C(=O)COC(=O)C(C)(C)Oc1ccc(Cl)cc1)c1c(N)n(Cc2ccccc2)c(=O)[nH]c1=O,x,x,x,n
CCOC(=O)C1(C)CCCCCN1C(=O)c1ccc(N(C)C)cc1 (stereo unspecified),x,x,x,n
CCO[C@@H]1OC(C(=O)NCc2ccccc2)=C[C@H](C)[C@H]1CCCO,n,n,n,26
O=C(NCCC(=O)N1CCCC(C(F)(F)F)C1)c1ccc(Br)cc1 (stereo unspecified),n,n,n,28.5
O=C(Nc1ccc(Oc2ccccc2)nc1)C1CCN(Cc2cccc(F)c2)CC1,n,n,n,27
COc1ccc(NC(=O)C2(C)CCN2C(=O)c2ccccc2CCc2ccccc2)cc1OC (stereo unspecified),x,x,x,n
CCCCN1C(=O)C(CC(=O)NC(c2ccccc2)c2ccccc2)CC(C(=O)N2CCCCCC2)=C1C (stereo unspecified),x,x,x,n
O=C(NNC(=O)c1ccccc1O)c1ccc(S(=O)(=O)Nc2ccccc2F)cc1,x,-26,n,n
CC1(C(=O)NCCC#N)CCN1C(=O)C1(c2ccccc2)CCCC1 (stereo unspecified),x,x,x,n
COc1cc2nc(N3CCN(c4cc(C)ccc4C)CC3)nc(N)c2cc1OC,n,n,n,n
COc1cccc(CN2CCN(C(=O)[C@H]3O[C@@H](n4cnc5c(N)ncnc54)[C@H](O)[C@@H]3O)CC2=O)c1,x,x,x,n
O=C1O[C@@H](c2ccc(O)cc2)Cc2cccc(O)c21,x,x,x,30
O=C1C=CC(=NN=C(c2ccccc2)c2ccccc2)C=C1,x,x,x,n
COc1cccc(NC(=O)CSC2=NN3CCCC(=O)N=C3S2)c1,n,n,n,30
COc1ccc(N/C=C\C(=O)c2ccc(C)cc2)cc1OC,n,-48,n,n
O=C1CCCCN1CCC(=O)N1CCCC(N2CCN(c3ccccc3)CC2)C1 (stereo unspecified),n,n,n,n
SMILES,FID counter,MEX-5 binding,HCV core dimer,NRP1-CendR mod
CCN(CC(=O)Nc1ccc(OC)cc1)C(=O)CCS(=O)(=O)c1ccc(C)cc1,n,n,n,n
CCCCC1CCC(C(=O)NC2CCS(=O)(=O)C2)CC1 (stereo unspecified),n,n,n,38
O=C(NNC(=O)C1CCN(c2ncccn2)CC1)c1ccc(F)cc1,n,n,n,42
CCC(Oc1ccccc1)C(=O)Nc1cc(C)on1 (stereo unspecified),n,n,n,n
Cn1nc(C(C)(C)C)cc1C(=O)N1CCCCC1c1cc(C(=O)NCc2ccc(F)cc2)no1 (stereo unspecified),x,x,x,n
COCCN(C(=O)COC(=O)c1ccc(-c2ccccc2)cc1)c1c(N)n(Cc2ccccc2)c(=O)[nH]c1=O,x,x,x,n
CCN(C(=O)CSc1nnc(-c2cccc(Cl)c2)n1N)c1c(N)n(Cc2ccccc2)c(=O)[nH]c1=O,x,x,x,n
COC(=O)C1=C(C)N=C2SC(C#N)=C(N)N2C1c1cccc(OC)c1 (stereo unspecified),n,-28,n,n
COc1ccc([C@H]2CC(=O)C=C(c3ccc(C)cc3)C2)cc1OC,x,x,x,n
COc1ccc(S(=O)(=O)n2nc(-c3cc(OC)c(OC)c(OC)c3)cc2N)cc1OC,n,x,n,n
Cc1ccc(O)c(-c2cc(C(=O)Nc3ccc(S(=O)(=O)N4CC(C)OC(C)C4)cc3)[nH]n2)c1 (stereo unspecified),n,n,n,n
Cc1noc(C)c1NC(=O)N(C)C[C@H]1OCc2cn(nn2)CCCC(=O)N([C@@H](C)CO)C[C@@H]1C,x,x,x,n
Cc1ccnc(N2C(=O)c3cccc4c([N+](=O)[O-])ccc(c34)C2=O)c1,n,n,n,36.3
Cc1ccc(S(=O)(=O)NCC(=O)OCC(=O)N(CCC#N)c2ccccc2)cc1,x,x,x,n
COc1ccccc1COc1ccc2c(C)c(CC(=O)O)c(=O)oc2c1C,n,n,n,36.3
COc1ccccc1-c1ncn(Cc2cccc(-c3ccccc3)c2)c1-c1ccco1,x,x,x,n
COc1ccc(/C=C/C(=O)NC(=S)NNC(=O)Cc2cccs2)cc1OC,n,n,n,n
Cn1c(=O)c2[nH]c(CCCCCc3nc4ccccc4[nH]3)nc2n(C)c1=O,x,x,x,n
O=C(COCc1cc(-c2ccc3c(c2)OCO3)on1)N1CCN(c2cccc(C(F)(F)F)c2)CC1,n,n,n,19
COc1ccc(CCNC(=O)c2ccc(NC(=O)CC3SC(N4CCCCC4)=NC3=O)cc2)cc1 (stereo unspecified),x,x,x,n
CCOC(=O)CN1C(=O)N[C@@H](c2ccccc2)[C@H](C(C)=O)[C@H]1C,x,n,n,25
COc1ccc(-c2nn(-c3ccccc3)cc2/C=C(/C#N)C(N)=O)cc1[N+](=O)[O-],n,n,46.9,n
CCOC(=O)c1ccc(NC(=O)CN2CCc3ccccc3C2)cc1,n,n,n,38.2
CC1(CCl)N([O-])C2=C(CCCC2)[N+]1=O (stereo unspecified),n,-36.5,n,n
COc1ccc(OCc2nc(N)nc(Nc3cccc(C)c3C)n2)cc1,n,n,n,26
SMILES,FID counter,MEX-5 binding,HCV core dimer,NRP1-CendR mod
COc1cc(NS(=O)(=O)c2ccc(C)c(C)c2)c(OC)cc1Cl,n,n,n,27
O=C1CCC[C@@H]2C=C[C@H](c3ccc(Br)cc3)[C@H]3CCN1[C@@H]32,x,x,x,n
CCO[C@@H]1OC(C(=O)NC2CC2)=C[C@H](C(C)(C)C)[C@H]1CCCO,x,n,n,23
CCOc1ccccc1CNC(=O)C1CCN(S(=O)(=O)N2CCC(C)CC2)CC1,x,x,x,n
O=C1CCCCN1CCC(=O)N1CCCC(N2CCN(c3cccc(Cl)c3)CC2)C1 (stereo unspecified),n,n,n,25
Cc1nc(NC(=O)C(C)(C)C)sc1-c1csc(N)n1,x,x,x,n
C=CCC(=O)N1CCC(n2nccc2NC(=O)CCOc2ccccc2)CC1,n,n,n,28
Cc1c(CC(=O)O)c(=O)oc2c(C)c3occ(-c4ccccc4)c3cc12,n,n,n,45.2
COc1ccccc1CNCC(O)Cn1c2ccccc2c2ccccc21 (stereo unspecified),n,n,n,n
Cc1cc(C)n2[nH]c(=O)c(N=Nc3ccccc3)c2n1,n,n,n,n
O=C1C=C(NCCc2cc(Br)c(O)c(Br)c2)C(=O)c2ncccc21,x,x,x,42
Cc1ccccc1Nc1cc(=O)oc2ccccc12,n,n,n,22.1
CCC(c1nnc(SCC(=O)Nc2c(F)cccc2F)n1Cc1ccccc1)N(C)C (stereo unspecified),n,n,n,n
CCOC(=O)Cn1c(=O)c(-c2cc(Br)ccc2N)nc2ccccc21,n,-38,n,n
